Measurements published in ChEMBL document CHEMBL3526126, “Amide hydrolysis of a novel chemical series of microsomal prostaglandin E synthase-1 inhibitors induces kidney toxicity in the rat” (Drug Metab Dispos, 2013).

Tests used:
[1] = Drug metabolism in Sprague-Dawley rat hepatocytes assessed as formation of 4-(phenylethynyl)benzoic acid metabolite hyd at 1 to 10 uM by LC-MS analysis; assay type: ADME, cell-based, Hepatocyte
In short: (§1)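 Hepatocytes at 1 × 10^6 cells/ml in William's medium incubated at 37°C with gentle shaking under 5% CO2. Substrate was at […]. Metabolites were analysed by LC-MS.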

[2] = Cmax in male Wistar Hannover rat at 500 umol/kg, po qd measured on day 1; conditions: in vivo
[3] = Drug metabolism in Sprague-Dawley rat hepatocytes assessed as formation of benzene-1,2-disulfonamide metabolite M1 at 1 to 10 uM by radio monitoring method; assay type: ADME, cell-based, Hepatocyte
In short: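 Hepatocytes at 1 × 10^6 cells/ml in William's medium were incubated at 37°C with gentle shaking under 5% CO2, with substrate at […]. Separation was on an Atlantis T3 column (100 × 4.6 mm) at 1 ml/min, split 1:20 to the ion source and a flow scintillation monitor. Scintillation cocktail was added at 4 ml/min through a 0.5 ml flow cell.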

[4] = Drug metabolism in Sprague-Dawley rat hepatocytes assessed as formation of benzene-1,2-disulfonamide metabolite M1 at 1 to 10 uM by LC-MS analysis; assay type: ADME, cell-based, Hepatocyte; in short: as §1
[5] = tested on: Rattus norvegicus; experiment: Toxicity in Wistar Hannover rat kidney assessed as tubular degeneration /regeneration at 500 umol/kg, po qd administered for 7 days […]; assay type: organism-based; conditions: in vivo, 168 h
In short: (§2)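 Wistar Hannover rats, about 8 weeks old, were gavaged once daily (10 ml/kg) for 7 days. One day after the last dose they were killed by carotid exsanguination under isoflurane/oxygen. Kidneys were fixed in buffered formalin, embedded in paraffin, sectioned, stained with hematoxylin and eosin, and examined by light microscopy.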

[6] = AUC (0 to 24 hrs) in female Wistar Hannover rat at 500 umol/kg, po qd administered for 7 days measured on day 7; conditions: plasma
[7] = tested on: Rattus norvegicus; experiment: Toxicity in Wistar Hannover rat kidney assessed as free crystals in renal pelvis at 1000 umol/kg, po qd administered for 7 days measured after day 8 by hematoxylin/eosin staining-based light microscopic analysis; assay type: organism-based; conditions: in vivo, 168 h; in short: as §2
[8] = tested on: Rattus norvegicus; experiment: Toxicity in Wistar Hannover rat kidney assessed as hemorrhage in renal pelvis at 1000 umol/kg, po qd administered for 7 days measured after day 8 by hematoxylin/eosin staining-based light microscopic analysis; assay type: organism-based; conditions: in vivo, 168 h; in short: as §2
[9] = tested on: Rattus norvegicus; experiment: Toxicity in Wistar Hannover rat kidney assessed as pale organ discoloration at 1000 umol/kg, po qd administered for 7 days measured on day 7 by necroscopic analysis; assay type: organism-based; conditions: in vivo, 168 h
[10] = Cmax in female Wistar Hannover rat at 1000 umol/kg, po qd measured on day 1; conditions: in vivo
[11] = Effect on rat mPGES-1
[12] = AUC (0 to 24 hrs) in male Wistar Hannover rat at 500 umol/kg, po qd administered for 7 days measured on day 7; conditions: plasma
[13] = Cmax in Sprague-Dawley rat at 1000 umol/kg, po qd administered for 7 days measured on day 7; assay type: ADME, organism-based; parameters: dose 1000 umol/kg, route oral; conditions: in vivo
In short: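 Toxicity study 2: 2 female satellite rats per dose group. Dosing was once daily by oral gavage (10 ml/kg) for 7 days. Tail-vein EDTA blood was taken at 2, 4, 6, 7 and 24 h on day 1 and on day 7, then chilled and centrifuged to plasma. Parent and M1 were quantified by LC-MS/MS, with M1 measured in negative electrospray mode.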

[14] = tested on: Rattus norvegicus; experiment: Toxicity in Wistar Hannover rat kidney assessed as presence of dilated tubules with cellular remnants within lumen at 1000 umol/kg, po qd administered for 7 days measured on day 7 by necroscopic analysis; assay type: organism-based; conditions: in vivo, 168 h
[15] = tested on: Rattus norvegicus; experiment: Drug metabolism in Wistar Hannover rat assessed as formation of oxidized and sulfate-conjugated metabolite in plasma at 500 umol/kg, po qd administered for 7 days measured on day 7 by LC-MS analysis; assay type: ADME, organism-based; conditions: in vivo, 168 h

- Drug metabolism [1]: metabolite_detected
- Cmax [2]: 73 µM
- Drug metabolism [3]: metabolite_not_detected
- Drug metabolism [4]: metabolite_not_detected
- AUC at 24 h [6]: 430 µM·h
- Cmax [10]: 75 µM
- Activity [11]: Not Active
- AUC at 24 h [12]: 480 µM·h
- Cmax [13]: 95 µM
- Drug metabolism [15]: metabolite_detected
Compound: NS(=O)(=O)c1ccccc1S(=O)(=O)NC(=O)c1ccc(C#Cc2ccccc2)cc1
- Activity [5]: Toxic
- Activity [7]: Toxic
- Activity [8]: Toxic
- Activity [9]: Toxic
- Activity [14]: Toxic
